The subject of assay [1] is K562. As to the kind of experiment: Induction of cell cycle arrest in human K562 cells assessed as accumulation at G2/M phase at 10 uM incubated for 24 hrs by propidium iodide staining based flow cytometry (reference value: 31.6%). Type of assay: functional.
The test system of assay [2] is K562. Nature of the assay: Induction of apoptosis in human K562 cells assessed as chromatin condensation at 10 uM incubated for 48 hrs by Hoechst 33342 staining based fluorescence microscopy. The assay is classed as functional, cell-based. The method, boiled down:
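K562 cells (8 × 10³/well) on poly-D-lysine-coated wells, allowed to adhere overnight. Stained with Hoechst 33342 for 30 min, washed with PBS, resuspended in medium, then treated at 10 μM for 48 h.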

In assay [3] the test system is K562. As to the kind of experiment: Induction of apoptosis in human K562 cells assessed as late apoptotic cells level at 10 uM incubated for 24 hrs by Annexin-V and propidium iodide staining staining based flow cytometry (reference value: 0.2%). The assay is classed as functional. For orientation: A flow cytometer gives signals particle by particle.
In assay [4] the test system is K562. Nature of the assay: Induction of cell cycle arrest in human K562 cells assessed as accumulation at sub G0/G1 phase at 10 uM incubated for 24 hrs by propidium iodide staining based flow cytometry (reference value: 0.8%). The assay is classed as functional.
For assay [5], the system named is K562. Nature of the assay: Induction of apoptosis in human K562 cells assessed as reduction in pro-caspase-6 levels at 10 uM incubated for 48 hrs by Western blot method relative to basal level. The assay is classed as functional. Conditions: K562, 48 h. The method, boiled down: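 K562 cells were seeded at 1.5 × 10⁵/well and treated 48 h. Lysate protein was measured by Lowry assay and run on SDS-PAGE. Blots on nitrocellulose were probed with alkaline phosphatase-conjugated antibodies to pro-caspases 3 and 6. Loading was checked by Ponceau red and β-actin immunoblot, with level expressed against basal. Three independent experiments.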

The test system of assay [6] is K562. As to the kind of experiment: Induction of apoptosis in human K562 cells assessed as viable cells level at 10 uM incubated for 24 hrs by Annexin-V and propidium iodide staining staining based flow cytometry (reference value: 98%). Type of assay: functional.
Assay [7] can be described thus: Growth inhibition of human BT549 cells by NCI standard protocol based method. The assay is classed as functional. Conditions: BT-549. The method, boiled down:
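NCI full 60-cell-line panel, 5-dose assay to the NCI standard protocol. GI₅₀ is the molar concentration inhibiting 50% net cell growth. Mean graph midpoint is averaged over all lines; where the effect is not reached, the highest tested concentration is used.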

Molecules are shown by their SMILES. Active and inactive are the calls of the source. The rule behind the calls is not given here.

Usually inhibition stands for how much of the control response was suppressed. Usually GI50 stands for the concentration at which growth is held to half of that of the control. Low readings indicate more potent growth inhibition, high ones less potent growth inhibition. With `COc1cc(NC(=O)COc2ccccc2)c(C(N)=O)cc1OC`, the Activity in the assay on K562 [1] was found to be 2.8%; in the assay on K562 [3] it was 11.6%; with K562 [4], 13.2%; in the assay with K562 [6], 63.3%. In addition, the outcome with K562 [2] was Active. Also, the inhibition at 10 µM in the assay on K562 [5] turned out to be 50%. This compound also came in with a GI50 in assay [7] of 770 nM.

Regarding `NC(=O)c1cc(I)ccc1NC(=O)COc1ccccc1`, the Activity is 2.4% with K562 [1], 12.5% with K562 [3], 14.5% in the assay with K562 [4] and 62.1% in the assay on K562 [6]. Also, in the assay on K562 [2], the result was Active. Besides, in the assay on K562 [5], the inhibition at 10 µM worked out at 20%.
